Blank lines part the entries; values can stand above or below the compound they belong to. The source made the active and inactive calls. The calls are words filed in the database; no cut-off is given here.
What was measured:
HT-22 [1] = experiment: Cytoprotection against glutamate-induced apoptosis in mouse HT22 cells assessed as decrease in Bax/Bcl2 ratio at 1 uM after 24 hrs by RT-PCR method; type: functional, cell-based
Method in brief: (§1)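 HT-22 mouse hippocampal cells grown in high-glucose DMEM with 10% heat-inactivated FBS at 37 °C, 5% CO2. Compound (1 μM; DMSO stock, final DMSO 0.025%) added together with 2 mM glutamate for 24 h. Transcripts measured by qRT-PCR. iNOS or Bax/Bcl-2 ratio reported as fold change vs untreated control (set at 1) by the ΔΔCt method.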

HT-22 [2] = experiment: Cytoprotection against glutamate-induced oxidative stress in mouse HT22 cells assessed as decrease in iNOS mRNA level at 1 uM after 24 hrs by RT-PCR method; type: functional, cell-based; method in brief: as §1
HT-22 [3] = experiment: Cytoprotection against glutamate-induced excitotoxicity in mouse HT22 cells assessed as increase in cell viability at 1 uM after 24 hrs by optical microscopic assay; type: functional, cell-based
Method in brief: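 Cells co-treated 24 h with 2 mM glutamate plus compound at 1 μM. Viable cells judged from optical microscope images.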

HT-22 [4] = experiment: Cytoprotection against glutamate-induced excitotoxicity in mouse HT22 cells assessed as decrease in glutamate-induced cell cycle arrest at sub-G1 phase at 1 uM after 24 hrs by propidium iodide staining based flow cytometry; type: functional
Method in brief: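 HT-22 cells (1.5 × 10^5 per well) co-treated 24 h with 2 mM glutamate plus compound at 1 μM, final DMSO 0.025%. Pelleted, PBS-washed, stained 30 min in PI solution (50 μg/mL PI, Triton, Na citrate). DNA content read by flow cytometry and the SubG1 fraction scored. Mean of three independent experiments ± SD.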

[5] = biological target: T1, Amyloid-beta precursor protein (Homo sapiens, UniProt P05067); experiment: Disruption of recombinant human amyloid beta (1 to 40) fibrils at 10 uM after 24 hrs by ThT fluorescence assay relative to control
Method in brief: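 Aβ1-40 fibrils (10 μM in 150 mM MOPS, pH 6.9) incubated 24 h at 37 °C with compound at 10 μM. ThT added to 20 μM, 1 h at 37 °C in the dark, excitation 440 nm, emission 485 nm. Intensity normalized to fibrils alone. Triplicate, mean ± SD. Intrinsic compound fluorescence measured without peptide.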

HT-22 [6] = experiment: Cytoprotection against glutamate-induced excitotoxicity in mouse HT22 cells assessed as increase in cell proliferation at 1 uM after 24 hrs by MTT assay; type: functional, cell-based
Method in brief: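 HT-22 cells (5 × 10^3 per well) co-treated 24 h at 37 °C with 2 mM glutamate plus compound at 1 μM, final DMSO 0.025%. MTT added to 0.5 mg/mL final for 2 h, formazan dissolved in acidified isopropanol/NP40, A570 read. Proliferation relative to untreated control (100%). Mean of at least three independent experiments ± SD.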

[7] = biological target: T1, Amyloid-beta precursor protein; experiment: Disruption of recombinant human amyloid beta (1 to 40) fibrils after 24 hrs by ThT fluorescence assay
[8] = biological target: T1, Amyloid-beta precursor protein; experiment: Disruption of recombinant human amyloid beta (1 to 40) fibrils after 2 hrs by ThT fluorescence assay
[9] = Cytotoxicity against mouse HT22 cells assessed as reduction in cell viability after 24 hrs by MTT assay; type: cell-based, HT-22
Method in brief: (§2)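 HT-22 cells (5 × 10^3 per well) plated, then treated the next day for 24 h with compound in complete medium (1–25 μM range; 10 mM DMSO stock, final DMSO 0.025%; DMSO as negative control). MTT at 0.5 mg/mL final, 2 h, 37 °C; formazan solubilized, A570 read. Mean of at least three independent experiments ± SD.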

HT-22 [10] = experiment: Cytotoxicity against mouse HT22 cells assessed as reduction in cell viability at 5 uM after 24 hrs by MTT assay; type: cell-based; details: ht-22, 24 h; method in brief: as §2
[11] = biological target: T1, Amyloid-beta precursor protein; experiment: Disruption of recombinant human amyloid beta (1 to 40) fibrils at 10 uM after 24 hrs by atomic force microscopic method
Method in brief: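 10 μM Aβ1-40 fibrils plus 10 μM compound, incubated 24 h at 37 °C. Spread on fresh mica, adsorbed 5 min, water-washed, dried under nitrogen, imaged by AFM. No smoothing or noise reduction applied.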

HT-22 [12] = experiment: Cytotoxicity against mouse HT22 cells assessed as reduction in cell viability at 10 uM after 24 hrs by MTT assay; type: cell-based; details: ht-22, 24 h; method in brief: as §2

T1 sequence (P05067 whole entry): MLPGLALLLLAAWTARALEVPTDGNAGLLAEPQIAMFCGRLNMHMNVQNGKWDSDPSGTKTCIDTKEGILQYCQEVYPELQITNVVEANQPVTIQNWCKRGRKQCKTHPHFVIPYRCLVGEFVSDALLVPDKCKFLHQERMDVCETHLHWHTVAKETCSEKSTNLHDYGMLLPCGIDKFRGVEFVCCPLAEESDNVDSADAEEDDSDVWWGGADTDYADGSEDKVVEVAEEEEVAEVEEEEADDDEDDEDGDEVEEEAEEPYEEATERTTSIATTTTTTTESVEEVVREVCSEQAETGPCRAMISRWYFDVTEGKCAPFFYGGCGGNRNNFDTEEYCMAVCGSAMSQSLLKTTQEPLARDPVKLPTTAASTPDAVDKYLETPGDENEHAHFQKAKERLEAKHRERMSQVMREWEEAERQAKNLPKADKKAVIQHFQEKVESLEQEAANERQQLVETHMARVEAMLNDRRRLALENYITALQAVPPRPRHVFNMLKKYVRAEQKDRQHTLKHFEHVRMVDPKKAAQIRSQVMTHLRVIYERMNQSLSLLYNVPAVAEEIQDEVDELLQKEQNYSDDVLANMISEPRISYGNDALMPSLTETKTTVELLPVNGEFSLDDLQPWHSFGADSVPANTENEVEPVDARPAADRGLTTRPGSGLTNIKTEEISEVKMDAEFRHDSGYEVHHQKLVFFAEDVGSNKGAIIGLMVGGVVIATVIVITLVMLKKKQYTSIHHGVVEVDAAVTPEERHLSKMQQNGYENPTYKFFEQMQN

Activity [5]: > 75% | DC50 ([7]; read-out: DC50): 0.31 µM | DC50 [8]: 0.65 µM
SMILES: COc1cc(/C=C/c2cc(/C=C/c3ccc(OC(C)=O)c(OC)c3)[nH]n2)ccc1OC(C)=O
Activity (HT-22 [1]): Active | Activity (HT-22 [2]): Active | Activity (HT-22 [3]): Active | Activity (HT-22 [4]): Active | Activity (HT-22 [6]): Active | MNTC at 24 h [9]: 1000 nM | Activity (HT-22 [10]): Toxic

Activity [5]: Active | DC50 [7]: Not Active | Activity [11]: inactive
SMILES: O=C(/C=C(O)/C=C/c1ccccc1)/C=C/c1ccccc1

Activity [5]: Active | DC50 [7]: Not Active
SMILES: C(=C\c1cc(/C=C/c2ccccc2)[nH]n1)/c1ccccc1

Activity [5]: > 75% | DC50 ([7]; read-out: DC50): 1.16 µM
SMILES: COc1cc(/C=C/C(=O)/C(CCCN2C(=O)c3ccccc3C2=O)=C(O)/C=C/c2ccc(O)c(OC)c2)ccc1O

Activity [5]: > 75% | Activity [7]: Dose-dependent effect | DC50 ([7]; read-out: DC50): 1.47 µM | Activity [8]: Dose-dependent effect
SMILES: COc1cc(/C=C/c2cc(/C=C/c3ccc(O)c(OC)c3)[nH]n2)ccc1O [CURCUMIN PYRAZOLE]

DC50 ([7]; read-out: DC50): 1.95 µM | DC50 [8]: 1 µM
SMILES: COc1cc(/C=C/C(=O)/C=C(O)/C=C/c2ccc(OC(C)=O)c(OC)c2)ccc1OC(C)=O
Activity (HT-22 [1]): Active | Activity (HT-22 [2]): Active | Activity (HT-22 [3]): Active | Activity (HT-22 [4]): Active | Activity (HT-22 [6]): Active | MNTC at 24 h [9]: 1000 nM | Activity (HT-22 [10]): Toxic

Activity [5]: Active | DC50 [7]: Not Active
SMILES: O=C(/C=C/c1ccccc1)/C(CCCN1C(=O)c2ccccc2C1=O)=C(O)/C=C/c1ccccc1

DC50 [7]: Not Active
SMILES: COc1cccc(/C=C/C(=O)/C=C(O)/C=C/c2cccc(OC)c2)c1

Activity [5]: > 75% | Activity [7]: Dose-dependent effect | Activity [8]: Dose-dependent effect | Activity [11]: Active
SMILES: COc1cc(/C=C/C(=O)CC(=O)/C=C/c2ccc(O)c(OC)c2)ccc1O [CURCUMIN]
Activity (HT-22 [1]): Active | Activity (HT-22 [2]): Active | Activity (HT-22 [3]): Active | Activity (HT-22 [4]): Active | Activity (HT-22 [6]): Active | MNTC at 24 h [9]: 1000 nM | Activity (HT-22 [12]): Toxic

Activity [5]: Active | DC50 [7]: Not Active
SMILES: COc1cc(/C=C/C(=O)/C=C(/C)O)ccc1O

Activity [5]: Active | DC50 ([7]; read-out: DC50): 38.8 µM
SMILES: COc1cc(/C=C/c2cc(C)[nH]n2)ccc1O

— ChEMBL document CHEMBL4229461 (Bioorg Med Chem, 2018)
